Legend:
[1] = Clearance in rat at 2 mg/kg, iv; assay type: ADME, organism-based; set-up: dose 2 mg/kg, route intravenous; settings: in vivo
Summary of the method: (§1)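 Single 2 mg/kg IV dose (HCl salt) to define clearance, volume of distribution and half-life; oral arm given 5 mg/kg in 0.5% methylcellulose to derive bioavailability (F).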

[2] = biological target: Epidermal growth factor receptor and ErbB2 (HER1 and HER2) (Homo sapiens) (UniProt P04626+P00533); assay: Selectivity for erbB2 over EGFR; assay type: protein assay
Summary of the method: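 Cell selectivity: IC50 ratio between two NIH3T3 lines run under identical conditions, one carrying human EGFR and one carrying the EGFR-extracellular/erbB2-intracellular chimera. Each line takes 2 h inhibitor, then 15 min human recombinant EGF. Phosphotyrosine measured with HRP-PY-54 and TMB at 450 nm.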

[3] = Bioavailability in rat at 5 mg/kg, po; assay type: ADME, organism-based; settings: in vivo; summary of the method: as §1
[4] = biological target: T1, Receptor tyrosine-protein kinase erbB-2 (Homo sapiens, UniProt P04626); assay: Inhibition of erbB2 expressed in Sf9 cells
Summary of the method: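 GST-tagged erbB2 intracellular domain (residues 675–1255) made in baculovirus/Sf9 and purified; ~15 ng enzyme phosphorylates poly(Glu,Tyr) with 1 mM ATP plus inhibitor over 6 min. Phosphotyrosine detected by HRP-PY-54 antibody and TMB, A450. IC50 is the mean of at least two experiments.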

[5] = biological target: T1, Receptor tyrosine-protein kinase erbB-2; assay: Inhibition of erbB2 in NH3T3 cells; assay type: cell-based
Summary of the method: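 NIH3T3 cells expressing a chimera of EGFR extracellular and erbB2 intracellular domains are plated, exposed to inhibitor for 2 h, then stimulated with human recombinant EGF for 15 min. Receptor phosphotyrosine read with HRP-PY-54 antibody and TMB, A450. IC50 is the mean of at least two experiments.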

[6] = Volume of distribution in rat at 2 mg/kg, iv; assay type: ADME, organism-based; set-up: dose 2 mg/kg, route intravenous; settings: in vivo, read-out: Vdss; summary of the method: as §1
[7] = Half life in rat at 2 mg/kg, iv after 1 hr; assay type: ADME, organism-based; set-up: dose 2 mg/kg, route intravenous; settings: in vivo; summary of the method: as §1
[8] = biological target: Protein kinase C theta type (Homo sapiens) (UniProt Q04759); assay: Inhibition of PKCtheta
[9] = biological target: T2, Tyrosine-protein kinase JAK3 (Homo sapiens) (UniProt P52333); assay: Inhibition of JAK3
T2 sequence (whole entry): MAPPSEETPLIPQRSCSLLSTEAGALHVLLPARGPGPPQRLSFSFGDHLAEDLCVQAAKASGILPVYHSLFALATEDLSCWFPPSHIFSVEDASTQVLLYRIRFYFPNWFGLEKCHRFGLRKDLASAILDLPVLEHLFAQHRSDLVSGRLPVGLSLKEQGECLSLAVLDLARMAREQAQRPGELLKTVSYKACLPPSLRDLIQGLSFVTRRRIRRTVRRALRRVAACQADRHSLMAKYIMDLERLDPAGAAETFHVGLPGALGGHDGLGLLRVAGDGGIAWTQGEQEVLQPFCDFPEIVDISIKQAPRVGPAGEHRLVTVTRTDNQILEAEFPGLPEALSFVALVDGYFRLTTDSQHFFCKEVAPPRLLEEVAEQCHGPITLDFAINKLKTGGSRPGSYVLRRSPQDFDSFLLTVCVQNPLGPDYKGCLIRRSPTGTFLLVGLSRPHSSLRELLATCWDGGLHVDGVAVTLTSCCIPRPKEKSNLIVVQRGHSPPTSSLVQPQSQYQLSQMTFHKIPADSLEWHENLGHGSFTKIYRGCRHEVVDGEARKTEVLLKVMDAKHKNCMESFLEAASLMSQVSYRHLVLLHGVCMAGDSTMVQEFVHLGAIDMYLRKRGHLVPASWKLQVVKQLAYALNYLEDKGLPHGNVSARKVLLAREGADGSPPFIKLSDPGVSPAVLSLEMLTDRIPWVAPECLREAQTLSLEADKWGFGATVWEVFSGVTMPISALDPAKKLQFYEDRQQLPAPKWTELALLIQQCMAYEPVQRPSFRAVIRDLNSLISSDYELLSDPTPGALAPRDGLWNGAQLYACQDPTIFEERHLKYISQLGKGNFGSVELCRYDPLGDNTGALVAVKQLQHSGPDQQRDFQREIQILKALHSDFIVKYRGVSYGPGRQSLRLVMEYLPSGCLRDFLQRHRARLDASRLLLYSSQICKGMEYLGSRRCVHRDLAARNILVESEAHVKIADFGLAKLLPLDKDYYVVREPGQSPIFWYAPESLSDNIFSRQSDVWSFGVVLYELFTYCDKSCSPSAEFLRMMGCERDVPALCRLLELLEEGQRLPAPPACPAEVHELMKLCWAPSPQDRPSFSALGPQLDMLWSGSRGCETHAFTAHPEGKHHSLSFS

[10] = biological target: Tyrosine-protein kinase Fes/Fps (Homo sapiens) (UniProt P07332); assay: Inhibition of FES
[11] = biological target: Epidermal growth factor receptor (Homo sapiens) (UniProt P00533); assay: Inhibition of EGFR
[12] = biological target: Insulin receptor (Homo sapiens) (UniProt P06213); assay: Inhibition of IRK
[13] = biological target: Proto-oncogene tyrosine-protein kinase Src (Homo sapiens) (UniProt P12931); assay: Inhibition of cSRC
[14] = biological target: cAMP-dependent protein kinase (PKA) (Homo sapiens) (UniProt P22694+P17612+P22612); assay: Inhibition of PKA; assay type: protein assay
[15] = biological target: Platelet-derived growth factor receptor beta (Homo sapiens) (UniProt P09619); assay: Inhibition of PDGFRB
[16] = biological target: Insulin-like growth factor 1 receptor (Homo sapiens) (UniProt P08069); assay: Inhibition of IGF1R
[17] = biological target: Protein kinase C alpha type (Homo sapiens) (UniProt P17252); assay: Inhibition of PKCalpha
[18] = Permeability from apical to basolateral side of Caco-2 cell membrane; assay type: ADME, cell-based; settings: human, read-out: permeability
[19] = biological target: Cyclin-dependent kinase 5 (Homo sapiens) (UniProt Q00535); assay: Inhibition of CDK5
[20] = biological target: Cyclin-dependent kinase 2 (Homo sapiens) (UniProt P24941); assay: Inhibition of CDK2
[21] = biological target: Tyrosine-protein kinase Lck (Homo sapiens) (UniProt P06239); assay: Inhibition of LCK
[22] = biological target: Wee1-like protein kinase (Homo sapiens) (UniProt P30291); assay: Inhibition of Wee1

T1 sequence (P04626 whole entry, the tested form may be a part): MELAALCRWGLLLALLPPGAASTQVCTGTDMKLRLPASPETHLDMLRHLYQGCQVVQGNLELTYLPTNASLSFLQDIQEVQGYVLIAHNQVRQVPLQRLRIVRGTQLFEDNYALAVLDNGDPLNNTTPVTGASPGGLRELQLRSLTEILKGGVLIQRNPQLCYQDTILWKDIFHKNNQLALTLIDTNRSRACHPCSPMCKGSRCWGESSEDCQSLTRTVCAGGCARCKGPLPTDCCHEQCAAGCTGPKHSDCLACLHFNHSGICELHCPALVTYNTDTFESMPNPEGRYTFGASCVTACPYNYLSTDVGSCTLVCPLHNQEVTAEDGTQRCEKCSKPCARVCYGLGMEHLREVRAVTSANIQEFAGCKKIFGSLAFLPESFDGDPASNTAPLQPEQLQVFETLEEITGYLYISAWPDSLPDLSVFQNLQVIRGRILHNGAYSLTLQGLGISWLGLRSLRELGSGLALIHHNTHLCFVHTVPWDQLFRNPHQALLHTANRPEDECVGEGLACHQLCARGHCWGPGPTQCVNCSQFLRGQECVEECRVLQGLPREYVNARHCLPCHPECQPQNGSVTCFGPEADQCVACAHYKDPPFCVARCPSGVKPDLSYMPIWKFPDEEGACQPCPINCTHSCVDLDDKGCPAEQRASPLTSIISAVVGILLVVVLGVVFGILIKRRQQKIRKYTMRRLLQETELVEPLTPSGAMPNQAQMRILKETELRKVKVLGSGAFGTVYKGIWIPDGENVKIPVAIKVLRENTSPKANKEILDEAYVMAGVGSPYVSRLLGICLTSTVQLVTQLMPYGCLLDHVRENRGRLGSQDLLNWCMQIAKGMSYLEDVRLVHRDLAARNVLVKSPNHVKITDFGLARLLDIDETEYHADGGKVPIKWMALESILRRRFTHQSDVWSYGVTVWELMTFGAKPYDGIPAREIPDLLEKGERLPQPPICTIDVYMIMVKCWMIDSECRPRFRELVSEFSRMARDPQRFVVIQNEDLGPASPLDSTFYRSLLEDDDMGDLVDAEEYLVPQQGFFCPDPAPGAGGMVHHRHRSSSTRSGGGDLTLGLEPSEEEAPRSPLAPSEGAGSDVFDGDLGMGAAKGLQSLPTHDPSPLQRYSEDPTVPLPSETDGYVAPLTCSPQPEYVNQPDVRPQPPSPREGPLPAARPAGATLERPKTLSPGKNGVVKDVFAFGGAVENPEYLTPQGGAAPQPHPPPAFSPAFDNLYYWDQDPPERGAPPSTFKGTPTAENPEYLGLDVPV
Chain of Proto-oncogene tyrosine-protein kinase Src (Homo sapiens) (P12931 2-536 limits assumed): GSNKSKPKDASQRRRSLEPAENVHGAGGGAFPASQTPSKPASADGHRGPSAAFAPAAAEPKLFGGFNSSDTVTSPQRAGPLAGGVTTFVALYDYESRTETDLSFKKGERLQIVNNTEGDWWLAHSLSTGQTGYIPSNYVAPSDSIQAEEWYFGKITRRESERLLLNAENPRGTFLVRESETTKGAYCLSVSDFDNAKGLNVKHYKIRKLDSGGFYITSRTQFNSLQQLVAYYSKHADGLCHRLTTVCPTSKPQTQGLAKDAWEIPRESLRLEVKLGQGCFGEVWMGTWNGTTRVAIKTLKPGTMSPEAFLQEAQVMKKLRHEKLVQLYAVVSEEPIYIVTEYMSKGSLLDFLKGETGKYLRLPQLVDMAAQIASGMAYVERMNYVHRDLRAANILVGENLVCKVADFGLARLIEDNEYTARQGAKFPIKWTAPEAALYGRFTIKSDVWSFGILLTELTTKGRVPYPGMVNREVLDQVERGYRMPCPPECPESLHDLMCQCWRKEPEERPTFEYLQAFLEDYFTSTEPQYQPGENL
Chain of Cyclin-dependent kinase 5 (Homo sapiens) (Q00535 whole entry, looked up): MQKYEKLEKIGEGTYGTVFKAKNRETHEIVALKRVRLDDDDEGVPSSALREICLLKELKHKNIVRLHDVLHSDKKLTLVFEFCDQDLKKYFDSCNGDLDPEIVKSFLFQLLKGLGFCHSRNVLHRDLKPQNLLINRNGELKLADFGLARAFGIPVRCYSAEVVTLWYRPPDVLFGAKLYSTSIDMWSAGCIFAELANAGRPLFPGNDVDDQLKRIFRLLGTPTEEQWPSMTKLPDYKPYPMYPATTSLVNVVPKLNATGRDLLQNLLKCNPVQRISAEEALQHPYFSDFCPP
Chain of Tyrosine-protein kinase Fes/Fps (Homo sapiens) (P07332 whole entry): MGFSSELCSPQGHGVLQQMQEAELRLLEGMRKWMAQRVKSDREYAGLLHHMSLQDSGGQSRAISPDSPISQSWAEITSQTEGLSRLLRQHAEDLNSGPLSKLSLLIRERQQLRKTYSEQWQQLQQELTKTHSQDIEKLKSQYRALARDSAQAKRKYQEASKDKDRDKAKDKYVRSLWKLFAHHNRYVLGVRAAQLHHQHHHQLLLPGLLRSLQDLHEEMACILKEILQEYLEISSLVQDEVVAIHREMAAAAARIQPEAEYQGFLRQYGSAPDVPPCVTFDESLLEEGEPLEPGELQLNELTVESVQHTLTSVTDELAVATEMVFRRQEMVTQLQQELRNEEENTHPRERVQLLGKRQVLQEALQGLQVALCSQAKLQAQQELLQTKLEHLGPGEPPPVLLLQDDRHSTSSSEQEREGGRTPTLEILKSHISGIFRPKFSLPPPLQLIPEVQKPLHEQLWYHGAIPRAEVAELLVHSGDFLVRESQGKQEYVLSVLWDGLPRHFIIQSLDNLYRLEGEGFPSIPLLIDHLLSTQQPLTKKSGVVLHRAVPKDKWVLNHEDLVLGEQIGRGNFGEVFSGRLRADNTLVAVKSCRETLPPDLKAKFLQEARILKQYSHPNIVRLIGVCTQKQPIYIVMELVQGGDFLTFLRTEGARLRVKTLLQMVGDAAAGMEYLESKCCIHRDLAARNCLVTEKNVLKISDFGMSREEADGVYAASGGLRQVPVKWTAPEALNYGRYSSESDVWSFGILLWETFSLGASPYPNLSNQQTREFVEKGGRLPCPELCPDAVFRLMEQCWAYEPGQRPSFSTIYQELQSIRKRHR
Chain of Insulin-like growth factor 1 receptor (Homo sapiens) (P08069 31-736 limits assumed): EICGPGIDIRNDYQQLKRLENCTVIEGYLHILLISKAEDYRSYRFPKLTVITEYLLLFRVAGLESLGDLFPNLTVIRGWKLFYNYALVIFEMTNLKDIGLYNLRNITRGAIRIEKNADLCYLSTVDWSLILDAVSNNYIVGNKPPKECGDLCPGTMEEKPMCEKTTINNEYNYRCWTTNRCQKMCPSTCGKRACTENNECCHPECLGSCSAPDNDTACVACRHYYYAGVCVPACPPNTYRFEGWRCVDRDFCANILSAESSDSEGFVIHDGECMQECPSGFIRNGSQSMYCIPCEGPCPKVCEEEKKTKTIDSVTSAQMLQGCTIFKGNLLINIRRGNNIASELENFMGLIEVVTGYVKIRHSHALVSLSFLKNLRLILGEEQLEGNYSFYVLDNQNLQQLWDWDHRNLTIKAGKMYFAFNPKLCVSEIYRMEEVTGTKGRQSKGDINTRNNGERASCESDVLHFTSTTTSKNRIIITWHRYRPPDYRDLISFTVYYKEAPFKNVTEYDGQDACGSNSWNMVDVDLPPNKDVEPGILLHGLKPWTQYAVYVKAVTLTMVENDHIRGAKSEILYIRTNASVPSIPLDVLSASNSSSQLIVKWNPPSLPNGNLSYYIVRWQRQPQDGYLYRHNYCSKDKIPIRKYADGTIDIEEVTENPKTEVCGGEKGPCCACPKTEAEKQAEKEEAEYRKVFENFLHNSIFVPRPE
Chain of Insulin-like growth factor 1 receptor (Homo sapiens) (P08069 741-1367 limits assumed): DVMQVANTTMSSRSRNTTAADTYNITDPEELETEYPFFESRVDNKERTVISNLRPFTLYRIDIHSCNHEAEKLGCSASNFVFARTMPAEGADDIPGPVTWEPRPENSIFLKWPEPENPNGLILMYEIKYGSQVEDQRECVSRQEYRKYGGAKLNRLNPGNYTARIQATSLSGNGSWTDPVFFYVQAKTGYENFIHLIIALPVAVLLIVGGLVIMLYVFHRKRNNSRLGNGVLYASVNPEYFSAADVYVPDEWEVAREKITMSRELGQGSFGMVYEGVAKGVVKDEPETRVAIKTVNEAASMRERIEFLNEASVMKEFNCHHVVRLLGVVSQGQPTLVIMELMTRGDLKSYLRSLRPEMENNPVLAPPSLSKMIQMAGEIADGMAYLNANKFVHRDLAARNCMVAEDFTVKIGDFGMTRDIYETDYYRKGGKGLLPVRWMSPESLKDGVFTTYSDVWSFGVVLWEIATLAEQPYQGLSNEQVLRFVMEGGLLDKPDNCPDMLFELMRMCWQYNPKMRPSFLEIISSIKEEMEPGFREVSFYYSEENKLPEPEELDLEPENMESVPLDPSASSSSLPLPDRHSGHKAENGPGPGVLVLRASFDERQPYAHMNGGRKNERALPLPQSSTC

Row | SMILES | Selectivity ratio [2] | IC50 [4] [nM] | IC50 [5] [nM] | also measured
1 | Cc1cc(Nc2ncnc3cnc(N4CCOCC4)cc23)ccc1OC1CCN(C(=O)C2CCCC2)CC1 | > 300 | 18 | 33 | clearance [1]: 2.5 mL/min/kg; bioavailability [3]: 54%; Vd [6]: 0.2 L/kg; half-life [7]: 1 h
2 | Cc1cc(Nc2ncnc3cnc(N4CCOCC4)cc23)ccc1Oc1ccc(C(=O)NCC(C)(C)C)cc1 | > 410 | 21 | 24 | Activity [8]: > 10 µM; Activity [9]: > 10 µM; Activity [10]: > 10 µM; Activity [11]: > 10 µM; Activity [12]: > 10 µM; Activity [13]: > 10 µM; Activity [14]: > 10 µM; Activity [15]: > 10 µM; Activity [16]: > 10 µM; Activity [17]: > 10 µM; Papp A→B [18]: 15.4 ×10⁻⁶ cm/s; Activity [19]: > 10 µM; Activity [20]: > 10 µM; Activity [21]: > 10 µM; Activity [22]: > 10 µM
3 | COc1cc2ncnc(Nc3ccc(OC4CCN(C(=O)CC(C)(C)C)CC4)c(C)c3)c2cc1OC | > 130 | 100 | 76 | –
4 | COCCOc1ccc2ncnc(Nc3ccc(OC4CCN(C(=O)Nc5c(F)cccc5F)CC4)c(C)c3)c2c1 | > 300 | 27 | 33 | –
5 | COCC(=O)NCC#Cc1ccc2ncnc(Nc3ccc(Oc4cccc(C(=O)NC5CCC5)c4)c(C)c3)c2c1 | > 64 | 230 | 160 | –
6 | COCC(=O)NCC#Cc1ccc2ncnc(Nc3ccc(OC4CCN(C(=O)C5CCC5)CC4)c(C)c3)c2c1 | > 200 | 150 | 51 | –
7 | Cc1cc(Nc2ncnc3cnc(N(C)C)cc23)ccc1OC1CCN(C(=O)CC(C)(C)C)CC1 | > 230 | 51 | < 10 | –
8 | Cc1cc(Nc2ncnc3cnc(N4CCCC4)cc23)ccc1Oc1ccc(C(=O)NCC(C)(C)C)cc1 | > 100 | 36 | < 10 | –
9 | COCC(=O)NCC#Cc1ccc2ncnc(Nc3ccc(OC4CCN(C(=O)Nc5c(F)cccc5F)CC4)c(C)c3)c2c1 | > 53 | 76 | 190 | –
10 | COCC(=O)NCC#Cc1ccc2ncnc(Nc3ccc(Oc4cccc(C(=O)NCC(C)(C)C)c4)c(C)c3)c2c1 | 91 | 130 | 110 | –

Second part, led by results:

Row | Selectivity ratio [2] | IC50 [4] [nM] | IC50 [5] [nM] | SMILES | also measured
11 | > 660 | 130 | 15 | Cc1cc(Nc2ncnc3cnc(N4CCN(C)CC4)cc23)ccc1Oc1ccc(C(=O)NCC(C)(C)C)cc1 | –
12 | 200 | 140 | 23 | COCC(=O)NCC#Cc1ccc2ncnc(Nc3ccc(Oc4ccc(C(=O)NCC(C)(C)C)cc4)c(C)c3)c2c1 | –
13 | 11 | 260 | 530 | COCCOc1cc2ncnc(Nc3ccc(OC4CCN(C(=O)CC(C)(C)C)CC4)c(C)c3)c2cc1OCCOC | –
14 | 230 | 280 | 15 | Cc1cc(Nc2ncnc3cnc(NCCN4CCOCC4)cc23)ccc1Oc1ccc(C(=O)NCC(C)(C)C)cc1 | –
15 | 92 | 210 | 75 | COCC(=O)NCC#Cc1ccc2ncnc(Nc3ccc(OC4CCN(C(=O)c5cccc(Cl)c5)CC4)c(C)c3)c2c1 | –
16 | > 770 | 48 | < 10 | Cc1cc(Nc2ncnc3cnc(N(C)C)cc23)ccc1Oc1ccc(C(=O)NCC(C)(C)C)cc1 | –
17 | 23 | 19 | 67 | COc1cc2ncnc(Nc3ccc(OC4CCN(C(=O)Nc5c(F)cccc5F)CC4)c(C)c3)c2cc1OC | –
18 | 400 | 94 | 16 | COCC(=O)NCC#Cc1ccc2ncnc(Nc3ccc(OC4CCN(C(=O)CC(C)(C)C)CC4)c(C)c3)c2c1 | –
